This sample holds only a part of the variants without activity.

B1: tRNA (parent)
chain: GUUCCGUUGGCGUAAUGGUAACGCGUCUCCCUCCUAAGGAGAAGACUGCGGGUUCGAGUCCCGUACGGAACG

Variants of B1 are the subject of the data set. As to the kind of experiment: yeast fitness relative to wild type (ratio to wild type); higher = fitter; tRNA-Arg(CCU), competitive growth, 37 C, YPD. An outline of the steps:
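Variants of the tRNA-Arg(CCU) gene were chemically synthesised with a 3% per-site mutation rate across 69 sites and placed at the native genomic locus in Saccharomyces cerevisiae. Six parallel replicates of the pooled strains were competed in YPD at 37°C for 24 hours, and gene amplicons from the start and end populations were read by 100-nucleotide paired-end sequencing. Darwinian fitness relative to wild type was derived from changes in genotype frequencies. Genotypes required ≥ 100 starting reads, and estimates < 0.5 were set to 0.5.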
In the case of GUUCCGCUGGCGUAAUGGUAACGCGUCUCCUGCCUAAGGAGAAGACUGCGGGUUCGAGUCCCGUACGGAACG [U7C C31U U32G], the yeast fitness stood at 0.542.

For GUUCCGUUGGCGUAAUGGUAACGCGUCUCCAUCUUAAGGAGAAGACUGCGGGUUCGAGUCGCGUACGGAACG [C31A C34U C61G], the yeast fitness was 0.609.

As for GUUCCGUUGGCGUAAUGGUAAUGCGUCUCCCUCCUUAGGAGAAGACUGCGGGUUCGAGUCCGAUACGGAACG [C22U A36U C62G G63A], the yeast fitness is no more than 0.5.

For the variant GUUCCGUUGGCGUAAUGGUAACGCGUCUCCCUACUAGGGAGAAGACUGCGGGUUCGAGUCCCGUACGGAACG [C33A A37G], the yeast fitness amounted to 0.531.

Take GUUACGUUGGCGUAAUCGUAACCCGUCUCCCUCCUAAGGAGAAGCCUGCGGGUUCGAGUCCCGUAUGGAACG [C4A G17C G23C A45C C66U]: the yeast fitness is no more than 0.5.

On to GUUCCGUUGGGGUAAUGGUAACGCAUCUCCCCCCUAAGGAGAAGACUGCAUGUUCGAGACCCGAACGGAACG [C11G G25A U32C G50A G51U U59A U64A], for which the yeast fitness was 0.628.

As to GUCCCGUUGGCGUAAUGGUAACGCGUCGCCCUCCUAAGGAGAAGACUGCGGGUUCGCGUCCCGUACGGAACG [U3C U28G A57C], the yeast fitness was no more than 0.5.

On to GUUUCAUUGGCGUAUUGGUCACGCCUCUCCCUCCAAAGGAGAAGUCUGCGGGUUCGAGUCCCGUACGGAACG [C4U G6A A15U A20C G25C U35A A45U], for which the yeast fitness was no more than 0.5.

Turning to GUUCCGGUGGCGUAAUGGUUACGCGUCUCCCUCCUAAGGAGAAGACUGCGGGUUCGAGUCCCGUACGGAACG [U7G A20U], the yeast fitness turned out to be 0.742.

Regarding GUUCCGAUGGCGUACUGGUAACGCGUAUCCCUCCUAAGGAGAAGACUGCGGGUUCGAGUCGCGUACGGAACG [U7A A15C C27A C61G], the yeast fitness is no more than 0.5.

Take GUUCCAUUGGCGUAAUGGUAACGCGUCUCCCUCCAAAGGAGAAGACUGCGGGUUCGAGUCCAGUAGGGAACG [G6A U35A C62A C66G]: the yeast fitness turned out to be 0.694.

GUUCCGCUGGCGUAAAGGUAACGCGUCUCCCUCCUAAGGACAAGACUGCGGGUUCGAGUCCCGUACGGAACG [U7C U16A G41C]: the yeast fitness is 0.613.

On to GUUCCGUUGGCGUAAUGGUGACGCGUCUUCCUCCUAAGGAGAAGACUCCGGAUUCGAGUCCCGUACGGAACG [A20G C29U G48C G52A], for which the yeast fitness is no more than 0.5.

Turning to GUUCCGUUGGCCUAAUGGUAACGCGUCUCCCUCCUAAGGAGAAGACAGCGGCUUCGAGUCCCGUACGGAACG [G12C U47A G52C], the yeast fitness was no more than 0.5.

Regarding GUUCCGUUGGCGUAAUGGUAACGCGUUUCCCUCCUAAGCAGAAGACUGCGGGUUCGAGUACCGUACGGAACG [C27U G39C C60A], the yeast fitness was no more than 0.5.

On to GUUCCGAUGGCGUAAUGGUAACGCGUCUCCCUCCUAAGGAGAAAACUGCGGGUUCGAGUCCCGUACGGAACG [U7A G44A], for which the yeast fitness was found to be 0.755.

Take GUUCCGUUGGCGUAAUGGUAACGCGUUUCCCUCCUAAGGGGAAGACUGCGGGUUCGAGUCCCGUACGGAACG [C27U A40G]: the yeast fitness came to 0.834.

Take GUUCCGUUGGGGUAAUGGUAACGCGUCUCGCUCCUAAGGAGAAGACUGCGGGUUCGAGUCCCGUCCGGAACG [C11G C30G A65C]: the yeast fitness was no more than 0.5.

GUGCCGUUGGCGUAAUGGUAACGCGUCUCCCUCCUAAGGAGAAGGCUGCGGGUUCGGGUCCCGUACGGAACG [U3G A45G A57G]: the yeast fitness is 0.717.

GAUCCGUUGGCGUAGCGGUCUCGCGCCUCCCUCCUAAGGAGAAGACUGCGGGUUCGAGUCCCGUACGGAACG [U2A A15G U16C A20C A21U U26C]: the yeast fitness is 0.583.

GUUCCGUCGGCGAAAUGGUAACGCGUCUACGUCCUAAGGAGAAGACUGCGGGUUCGAGUCCCGUACGGAACG [U8C U13A C29A C31G]: the yeast fitness is no more than 0.5.

Take GUUCCGUUGGCCUAAUGGUAACGCUUCUCCCUCCUAAGGAGAACACUGCGGGUUCGAGUCCCGUACGGAACG [G12C G25U G44C]: the yeast fitness was no more than 0.5.

In the case of GUUCCGUUGGCGUAAUGGUAACGGGUCUCCCUCCUACGGAGAAGACUGCGGGUUCGUGUCCCGUACGGAACG [C24G A37C A57U], the yeast fitness is no more than 0.5.

For the variant GUUCCGUUGGCGUAAUGGUAACGCGUCUCCCUCCUAAGGAGAAGACUGAGGAUUCGAGUCUCGUACGGAACG [C49A G52A C61U], the yeast fitness was no more than 0.5.

With GUUCCGUUGGCGUAAUGGUAUUGCGUCUCCCUCCUAAGGAGAAGACUGCGGGUUCGAGCCCCGUACGGAACG [A21U C22U U59C], the yeast fitness was no more than 0.5.

With GUUCCGCUGGCGUAAUGGCAACGCGCCUCCCUCUUAAGGAGAAGACUGCGGAUUCGAGACCCCUACGGAACG [U7C U19C U26C C34U G52A U59A G63C], the yeast fitness is no more than 0.5.

As for GUUCCGUUGGUGUAAUGGUAACGCGUCUCCCUCCUAAGGAGAAGACAGCGGGUUCGAGUCCCGUACGGAACG [C11U U47A], the yeast fitness stood at 0.808.

Turning to GUUCCGUUGGCGUAAUGGUAACGUGUCCCCCUCCUAAGGAGAAGACUGCGGGUUCGAGUCCCGUACGGAACG [C24U U28C], the yeast fitness is 0.988.

Take GUUCCGGUGGCGUAAUGGUAACGAGUCUCCCUCCUAAGGAGAAGAGUGCGGGUUCGAGCCCGGUACGGAACG [U7G C24A C46G U59C C62G]: the yeast fitness was no more than 0.5.

For GUUCCGUUGGCGUAAUGGUACCGCGUCUCCCUCCUAAGGAGAAGCCUGUGGGUUCGAGUCCCGUACGGAACG [A21C A45C C49U], the yeast fitness was 0.582.

As to GUUCCGUUGGCGUAAUGGUAACGCCUCUCCCUCCUAAGGAGAAGACUGCAGGUUCGAGUCCCGUACGGAACG [G25C G50A], the yeast fitness was 1.

For GUUCCGUUGGCGUAAUGGUAACGCGUCUCGCUCCUAAGGAGUAGACUGCGCGUUCGAGUCCCGUACGGAACG [C30G A42U G51C], the yeast fitness is no more than 0.5.

With GUUACCUUGACGUAAUGGUAACGCGUCACCCUCCUAAGGAGAAGACUGCGGGUUCGAGUCCCGUACGGAACG [C4A G6C G10A U28A], the yeast fitness was no more than 0.5.

Consider GUUCUGUUCGGGUAAUGGUAACGAGGCUCCGUCCUAAGGAGAAGUCUGCGGGUUCGAGUCUCGUACGGAACG [C5U G9C C11G C24A U26G C31G A45U C61U], for which the yeast fitness was no more than 0.5.

Regarding GUUCCAUUGGCGUAAUGGUAACGCGUGUCCGUCCUAAGGAGAAGACUGCAGGUUCGAGUCCCGUACGGAUCG [G6A C27G C31G G50A A70U], the yeast fitness is no more than 0.5.

With GUACCGUUGGCGUAAUCGUCACGCGUCACCCUCCUAAGGAGAAGACUGCGGGUUCGAGUCCCGUACGGAACG [U3A G17C A20C U28A], the yeast fitness was no more than 0.5.

As for GUUCCGUUGGCGUAAUGGUAACGCGUCUUCCUCCUAAGGAGAAGACAGCGGGUUCGAGUCCCGUACGGUACG [C29U U47A A69U], the yeast fitness was 0.679.

Source of the values: the RNAGym collection of RNA variant scans (doi:10.1126/science.aae0568).
